# Test results reported in ChEMBL document CHEMBL4130479, “Scalaradial Is a Potent Inhibitor of Transient Receptor Potential Melastatin 2 (TRPM2) Ion Channels” (J Nat Prod, 2017).
# Calls of active or inactive are those of the source. No cut-off for these calls is given here.
# How the values were obtained:
# [1] = target: T1, Transient receptor potential cation channel subfamily M member 2 (Homo sapiens, UniProt O94759); experiment: Inhibition of human FLAG-tagged TRPM2 expressed in HEK293 cells assessed as reduction in ADPR-induced intracellular calcium flux after 30 to 60 mins by whole cell patch clamp electrophysiology method; assay type: cell-based
# In short: (§1)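 Human FLAG-TRPM2 in HEK293 cells, induced with tetracycline for 6–9 h and incubated 30–60 min in external Ringer's (0.1–2 μM) before patching. Pipette was K-glutamate, Ca2+ buffered to 300 nM, with 100 μM ADPR. Ramps ran −100 to +100 mV from a 0 mV holding potential, 0.5 Hz.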
# [2] = target: T1, Transient receptor potential cation channel subfamily M member 2; experiment: Inhibition of human FLAG-tagged TRPM2 expressed in HEK293 cells assessed as reduction in ADPR-induced intracellular calcium flux at 2 uM by whole cell patch clamp electrophysiology method; assay type: cell-based; conditions: TDE = time-dependent effect
# [3] = target: T1, Transient receptor potential cation channel subfamily M member 2; experiment: Inhibition of human FLAG-tagged TRPM2 expressed in HEK293 cells assessed as reduction in ADPR-induced intracellular calcium flux at 2 uM treated for 6 hrs followed by compound washout measured within 5 mins by whole cell patch clamp electrophysiology method; assay type: cell-based
# [4] = target: Transient receptor potential cation channel subfamily M member 7 (Mus musculus) (UniProt Q923J1); experiment: Inhibition of mouse FLAG-tagged TRPM7 expressed in HEK293 cells assessed as reduction in BAPTA-induced intracellular calcium flux at 0.1 to 2 uM by whole cell patch clamp electrophysiology method; assay type: cell-based; conditions: TDE = time-dependent effect
# In short: (§2)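 Mouse FLAG-TRPM7 in HEK293 cells, induced with tetracycline for 19–22 h and incubated with 100 nM–2 μM compound in culture medium from 15 min (maximum 60 min) before patching. Pipette was K-glutamate with 10 mM K-BAPTA. Ramps ran −100 to +100 mV, 0.5 Hz. Current at +80 mV and 200 s was normalized, and IC50 came from a fit.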
# [5] = target: Transient receptor potential cation channel subfamily M member 7 (Mus musculus, UniProt Q923J1); experiment: Inhibition of mouse FLAG-tagged TRPM7 expressed in HEK293 cells assessed as reduction in BAPTA-induced intracellular calcium flux after 15 to 60 mins by whole cell patch clamp electrophysiology method; assay type: cell-based; in short: as §2
# [6] = target: ORAI1/STIM1 (Homo sapiens) (UniProt Q96D31+Q13586); experiment: Inhibition of EGFP-tagged Orai1/STIM1 (unknown origin) expressed in HEK293 cells assessed as reduction in BAPTA-induced calcium release activated calcium channel currents at 2 uM after 30 to 60 mins by whole cell patch clamp method; assay type: cell-based
# In short: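 HEK293 cells stably expressing STIM1 and transiently transfected with CRACM1 (Orai1)-IRES-EGFP, recorded 24–48 h after transfection and picked by EGFP. Cells were exposed for 30–60 min. External solution held 10 mM CaCl2 (NaCl/TEA-based, pH 7.2). Pipette was Cs-glutamate with 20 mM Cs-BAPTA and 20 μM IP3. Ramps ran −150 to +150 mV over 50 ms at 0.5 Hz, read at −80 mV.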
# [7] = target: Transient receptor potential cation channel subfamily M member 4 (Homo sapiens) (UniProt Q8TD43); experiment: Inhibition of TRPM4 in human Jurkat T cells assessed as reduction in intracellular calcium flux at 500 nM within 60 mins by whole cell patch clamp electrophysiology method; assay type: cell-based
# In short: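 Endogenous TRPM4-like currents in Jurkat T cells, preincubated in standard external solution and recorded within 60 min. Pipette was Cs-glutamate with intracellular Ca2+ clamped to 2 μM. Ramps ran −100 to +100 mV over 50 ms at 0.5 Hz, and current was normalized and plotted against time.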
# [8] = target: Transient receptor potential cation channel subfamily V member 1 (Rattus norvegicus) (UniProt O35433); experiment: Inhibition of TRPV1 in rat INS-1 cells assessed as reduction in intracellular calcium flux at 500 nM measured within 60 mins by whole cell patch clamp method; assay type: cell-based
# In short: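 Endogenous TRPV1-like currents in INS-1 cells, preincubated in external solution and recorded within 60 min. Pipette was Cs-glutamate with Ca2+ unbuffered. Current was activated by 10 μM capsaicin in the bath. Ramps ran −100 to +100 mV, 50 ms, 0.5 Hz.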
# [9] = target: Transient receptor potential cation channel subfamily M member 2 (Rattus norvegicus, UniProt E9PTA2); experiment: Inhibition of TRPM2 in rat INS-1 cells assessed as reduction in ADPR-induced intracellular calcium flux measured after 60 mins by whole cell patch clamp electrophysiology method; assay type: cell-based
# In short: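 Whole-cell TRPM2 currents in INS-1 cells at 21–25 °C. Pipette was Cs-glutamate with ADPR and no Ca2+ chelator. Compound (10 nM–2 μM) in external Ringer's, recorded within the first 60 min of incubation. Ramps ran −100 to +100 mV, 50 ms, 0.5 Hz. Current at −80 mV and 50 s was normalized to control, and IC50 came from a dose–response fit.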
# [10] = test system: INS1; experiment: Cytotoxicity against rat INS-1 cells assessed as granule formation; assay type: cell-based
# In short: (§3)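 INS-1 cells (RPMI, 10% FBS, 37 °C, 5% CO2) kept under continual scalaradial exposure in standard external solution during whole-cell patching. Cells were scored by eye for rounding, granule formation and blebbing over at least 1 h.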
# [11] = test system: INS1; experiment: Cytotoxicity against rat INS-1 cells assessed as cell rounding; assay type: cell-based; in short: as §3
# [12] = test system: INS1; experiment: Cytotoxicity against rat INS-1 cells assessed as cell blebbing; assay type: cell-based; in short: as §3
# [13] = test system: INS1; experiment: Cytotoxicity against rat INS-1 cells at 500 nM measured for 1 hr; assay type: cell-based; conditions: ins1, 1 h, 0.5 µM; in short: as §3
# [14] = target: T2, Phospholipase A2 (Apis mellifera, UniProt P00630); experiment: Inhibition of bee venom PLA2
# T2 sequence (P00630 whole entry): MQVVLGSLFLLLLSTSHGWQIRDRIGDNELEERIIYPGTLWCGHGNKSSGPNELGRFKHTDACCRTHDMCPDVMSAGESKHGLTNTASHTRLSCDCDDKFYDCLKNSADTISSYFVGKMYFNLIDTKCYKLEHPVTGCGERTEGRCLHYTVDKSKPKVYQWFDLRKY
# [15] = Inhibition of recombinant human sPLA2 using [1-14C]oleate-labelled autoclaved Escherichia coli as substrate measured after 15 mins
# [16] = target: T1, Transient receptor potential cation channel subfamily M member 2; experiment: Inhibition of human FLAG-tagged TRPM2 expressed in HEK293 cells assessed as reduction in H2O2-induced intracellular calcium flux pretreated for 30 secs followed by H2O2 addition measured for 120 secs by […]; assay type: cell-based
# [17] = target: T1, Transient receptor potential cation channel subfamily M member 2; experiment: Inhibition of human FLAG-tagged TRPM2 expressed in HEK293 cells assessed as reduction in ADPR-induced intracellular calcium flux at 20 uM measured within 60 mins by whole cell patch clamp electrophysiology method; assay type: cell-based
# In short: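 Tetracycline-induced HEK293 cells stably carrying FLAG-human TRPM2 were incubated with inhibitor in standard external Ringer's (pH 7.2). Whole-cell recordings were made during the first 60 min at 21–25 °C. Pipette: K-glutamate with unbuffered Ca2+ plus 100 μM ADPR. Ramps ran −100 to +100 mV over 50 ms at 0.5 Hz. Current was taken at −80 mV as % of same-day controls (n = 3–17).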
# [18] = target: T1, Transient receptor potential cation channel subfamily M member 2; experiment: Inhibition of human FLAG-tagged TRPM2 expressed in HEK293 cells assessed as reduction in ADPR-induced intracellular calcium flux at 5 uM measured within 60 mins by whole cell patch clamp electrophysiology method; assay type: cell-based
# In short: (§4)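 TRPM2-HEK293 cells incubated with the sPLA2 inhibitors in standard external Ringer's. Whole-cell currents were recorded within the first 60 min using K-glutamate pipette with 100 μM ADPR. Current at −80 mV was normalized to same-day controls, n = 3–17.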
# [19] = test system: HEK293; experiment: Cytotoxicity against HEK293 cells assessed as cell death at 25 to 50 uM measured for 1 hr; assay type: cell-based; conditions: human, hek293, 1 h
# [20] = target: T1, Transient receptor potential cation channel subfamily M member 2; conditions: HEK293, 100 nM
# [21] = target: T1, Transient receptor potential cation channel subfamily M member 2; experiment: Inhibition of human FLAG-tagged TRPM2 expressed in HEK293 cells assessed as reduction in ADPR-induced intracellular calcium flux at 200 to 2000 nM measured after 60 mins by whole cell patch clamp electrophysiology method; assay type: cell-based
# In short: (§5)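 HEK293 cells stably carrying tetracycline-inducible FLAG-human TRPM2, induced 6–9 h, preincubated 30–60 min with compound in external Ringer's, 21–25 °C. Whole-cell patch clamp used K-glutamate pipette solution with 100 μM ADPR and Ca2+ buffered to 300 nM. Ramps from −100 to +100 mV over 50 ms at 0.5 Hz.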
# [22] = test system: HEK293; experiment: Cytotoxicity against HEK293 cells assessed as effect on cell viability at 2 uM; assay type: cell-based; conditions: human, hek293, 2 µM
# [23] = test system: HEK293; experiment: Cytotoxicity against HEK293 cells assessed as cell rounding at 2 uM; assay type: cell-based; conditions: human, hek293, 2 µM
# [24] = test system: HEK293; experiment: Cytotoxicity against HEK293 cells assessed as granule formation at 2 uM; assay type: cell-based; conditions: human, hek293, 2 µM
# [25] = test system: HEK293; experiment: Cytotoxicity against HEK293 cells assessed as cell blebbing at 2 uM; assay type: cell-based; conditions: human, hek293, 2 µM
# [26] = target: T1, Transient receptor potential cation channel subfamily M member 2; experiment: Inhibition of human FLAG-tagged TRPM2 expressed in HEK293 cells assessed as reduction in ADPR-induced intracellular […] at 20 to 200 nM measured after 60 mins by whole cell patch clamp electrophysiology method; assay type: cell-based; in short: as §5
# [27] = test system: HEK293; experiment: Cytotoxicity against HEK293 cells assessed as effect on cell viability at 200 nM; assay type: cell-based; conditions: human, hek293, 0.2 µM
# In short: (§6)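 Tetracycline-induced human TRPM2-HEK293 cells preincubated 60 min with compound in serum-containing medium, then moved to standard external Ringer's with compound still present for whole-cell recording ([…] internal). Cells scored by eye for rounding, granule formation and blebbing.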
# [28] = test system: HEK293; experiment: Cytotoxicity against HEK293 cells assessed as cell rounding at 200 nM; assay type: cell-based; conditions: human, hek293, 0.2 µM; in short: as §6
# [29] = test system: HEK293; experiment: Cytotoxicity against HEK293 cells assessed as granule formation at 200 nM; assay type: cell-based; conditions: human, hek293, 0.2 µM; in short: as §6
# [30] = test system: HEK293; experiment: Cytotoxicity against HEK293 cells assessed as cell blebbing at 200 nM; assay type: cell-based; conditions: human, hek293, 0.2 µM; in short: as §6
# [31] = target: T1, Transient receptor potential cation channel subfamily M member 2; experiment: Inhibition of human TRPM2 expressed in HEK293 cells assessed as reduction in ADPR-induced intracellular calcium flux at 0 mV holding potential by whole cell patch clamp electrophysiology method; assay type: cell-based; in short: as §1
# [32] = target: T1, Transient receptor potential cation channel subfamily M member 2; experiment: Inhibition of human FLAG-tagged TRPM2 expressed in HEK293 cells assessed as reduction in ADPR-induced intracellular calcium flux at 1 uM measured within 60 mins by whole cell patch clamp electrophysiology method; assay type: cell-based; in short: as §4
# [33] = test system: HEK293; experiment: Cytotoxicity against HEK293 cells assessed as cell death at 5 to 10 uM measured for 1 hr; assay type: cell-based; conditions: human, hek293, 1 h
# T1 sequence (O94759 whole entry): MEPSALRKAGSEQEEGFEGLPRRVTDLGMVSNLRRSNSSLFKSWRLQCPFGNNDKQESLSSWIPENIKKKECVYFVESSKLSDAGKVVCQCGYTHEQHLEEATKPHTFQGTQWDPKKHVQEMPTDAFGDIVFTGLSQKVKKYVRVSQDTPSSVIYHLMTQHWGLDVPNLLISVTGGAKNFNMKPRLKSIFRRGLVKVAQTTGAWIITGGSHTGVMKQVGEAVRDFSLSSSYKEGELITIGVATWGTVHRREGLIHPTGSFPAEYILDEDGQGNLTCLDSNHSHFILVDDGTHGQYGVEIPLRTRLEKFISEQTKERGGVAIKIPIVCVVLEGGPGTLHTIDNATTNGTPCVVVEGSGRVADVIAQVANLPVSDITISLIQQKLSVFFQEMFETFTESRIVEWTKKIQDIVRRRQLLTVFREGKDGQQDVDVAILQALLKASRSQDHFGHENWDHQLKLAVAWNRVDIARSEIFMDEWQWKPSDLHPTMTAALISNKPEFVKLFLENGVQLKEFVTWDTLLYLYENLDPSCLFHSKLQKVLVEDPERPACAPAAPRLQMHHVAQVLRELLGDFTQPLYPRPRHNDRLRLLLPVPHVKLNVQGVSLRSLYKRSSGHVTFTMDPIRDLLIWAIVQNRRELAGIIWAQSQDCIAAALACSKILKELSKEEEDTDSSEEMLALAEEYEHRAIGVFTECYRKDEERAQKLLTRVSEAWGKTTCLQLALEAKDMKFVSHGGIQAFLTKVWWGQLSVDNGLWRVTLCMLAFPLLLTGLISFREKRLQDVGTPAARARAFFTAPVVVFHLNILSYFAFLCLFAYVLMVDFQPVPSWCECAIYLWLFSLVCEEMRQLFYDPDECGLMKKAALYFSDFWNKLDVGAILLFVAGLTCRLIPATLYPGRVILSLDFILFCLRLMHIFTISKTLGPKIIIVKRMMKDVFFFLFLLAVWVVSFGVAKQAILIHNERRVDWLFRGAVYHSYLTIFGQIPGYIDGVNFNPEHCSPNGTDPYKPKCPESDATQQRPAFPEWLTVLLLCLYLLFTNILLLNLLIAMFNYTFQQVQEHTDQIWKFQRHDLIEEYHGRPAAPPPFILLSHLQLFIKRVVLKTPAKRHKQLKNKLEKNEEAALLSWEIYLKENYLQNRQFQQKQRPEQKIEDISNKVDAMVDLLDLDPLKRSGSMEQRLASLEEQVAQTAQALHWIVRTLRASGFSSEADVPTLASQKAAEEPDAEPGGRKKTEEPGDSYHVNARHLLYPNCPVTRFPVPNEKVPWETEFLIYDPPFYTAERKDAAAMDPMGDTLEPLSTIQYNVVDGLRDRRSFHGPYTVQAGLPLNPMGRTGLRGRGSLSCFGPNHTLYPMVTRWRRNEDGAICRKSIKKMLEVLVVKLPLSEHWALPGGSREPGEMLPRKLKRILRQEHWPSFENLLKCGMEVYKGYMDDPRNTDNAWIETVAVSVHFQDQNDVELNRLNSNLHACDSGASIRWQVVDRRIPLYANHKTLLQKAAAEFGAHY
# Transient receptor potential cation channel subfamily V member 1 (Rattus norvegicus), sequence (O35433 whole entry): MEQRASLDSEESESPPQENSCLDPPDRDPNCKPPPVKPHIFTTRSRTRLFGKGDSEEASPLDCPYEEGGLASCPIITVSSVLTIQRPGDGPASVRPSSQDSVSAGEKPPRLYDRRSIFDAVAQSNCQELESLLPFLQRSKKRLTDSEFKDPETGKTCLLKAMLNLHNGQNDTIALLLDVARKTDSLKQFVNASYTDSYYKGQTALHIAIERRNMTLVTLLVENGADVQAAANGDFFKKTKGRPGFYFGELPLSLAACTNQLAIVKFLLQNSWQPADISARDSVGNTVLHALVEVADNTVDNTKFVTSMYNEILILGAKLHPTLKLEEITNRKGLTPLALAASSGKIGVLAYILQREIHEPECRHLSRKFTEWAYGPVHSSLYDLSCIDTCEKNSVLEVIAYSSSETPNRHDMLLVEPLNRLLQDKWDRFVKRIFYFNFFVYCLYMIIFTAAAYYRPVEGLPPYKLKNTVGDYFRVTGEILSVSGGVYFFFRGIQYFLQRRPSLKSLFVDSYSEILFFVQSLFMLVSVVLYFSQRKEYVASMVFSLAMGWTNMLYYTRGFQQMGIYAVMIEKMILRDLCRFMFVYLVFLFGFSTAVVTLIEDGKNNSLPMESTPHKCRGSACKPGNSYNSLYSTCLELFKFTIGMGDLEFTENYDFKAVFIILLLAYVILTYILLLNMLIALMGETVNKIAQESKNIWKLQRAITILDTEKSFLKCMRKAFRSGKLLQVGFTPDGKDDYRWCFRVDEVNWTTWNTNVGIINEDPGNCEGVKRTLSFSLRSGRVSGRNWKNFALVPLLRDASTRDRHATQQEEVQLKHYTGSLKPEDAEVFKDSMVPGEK
# ORAI1/STIM1 (Homo sapiens), sequence (Q13586 23-685 partner limits assumed): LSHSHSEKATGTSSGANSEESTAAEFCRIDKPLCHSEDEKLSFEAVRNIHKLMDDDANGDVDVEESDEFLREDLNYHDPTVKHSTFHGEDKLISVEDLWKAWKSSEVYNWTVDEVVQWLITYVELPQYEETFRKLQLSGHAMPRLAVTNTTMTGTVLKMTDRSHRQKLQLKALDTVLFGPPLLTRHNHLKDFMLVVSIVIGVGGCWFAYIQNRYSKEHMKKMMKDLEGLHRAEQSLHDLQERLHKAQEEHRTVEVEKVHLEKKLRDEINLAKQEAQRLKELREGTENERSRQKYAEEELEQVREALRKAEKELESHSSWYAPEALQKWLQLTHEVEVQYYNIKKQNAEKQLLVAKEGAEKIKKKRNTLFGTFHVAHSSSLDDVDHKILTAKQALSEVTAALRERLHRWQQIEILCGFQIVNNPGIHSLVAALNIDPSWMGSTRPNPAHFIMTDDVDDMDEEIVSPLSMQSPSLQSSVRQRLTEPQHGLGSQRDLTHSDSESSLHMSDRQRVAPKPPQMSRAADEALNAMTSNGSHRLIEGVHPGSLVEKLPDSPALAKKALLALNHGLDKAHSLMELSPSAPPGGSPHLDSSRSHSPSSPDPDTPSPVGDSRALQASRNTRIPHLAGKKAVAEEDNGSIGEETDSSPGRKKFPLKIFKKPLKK
# ORAI1/STIM1 (Homo sapiens), sequence (Q96D31 whole entry): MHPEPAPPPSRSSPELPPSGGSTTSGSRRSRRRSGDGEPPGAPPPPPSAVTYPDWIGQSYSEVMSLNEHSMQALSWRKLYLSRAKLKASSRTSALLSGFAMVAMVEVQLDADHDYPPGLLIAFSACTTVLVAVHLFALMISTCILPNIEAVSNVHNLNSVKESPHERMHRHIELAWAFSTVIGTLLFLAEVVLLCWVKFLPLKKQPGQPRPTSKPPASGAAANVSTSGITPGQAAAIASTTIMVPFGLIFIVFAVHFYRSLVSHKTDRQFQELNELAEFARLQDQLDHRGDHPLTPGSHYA
# Transient receptor potential cation channel subfamily M member 2 (Rattus norvegicus, UniProt E9PTA2), sequence (E9PTA2 whole entry): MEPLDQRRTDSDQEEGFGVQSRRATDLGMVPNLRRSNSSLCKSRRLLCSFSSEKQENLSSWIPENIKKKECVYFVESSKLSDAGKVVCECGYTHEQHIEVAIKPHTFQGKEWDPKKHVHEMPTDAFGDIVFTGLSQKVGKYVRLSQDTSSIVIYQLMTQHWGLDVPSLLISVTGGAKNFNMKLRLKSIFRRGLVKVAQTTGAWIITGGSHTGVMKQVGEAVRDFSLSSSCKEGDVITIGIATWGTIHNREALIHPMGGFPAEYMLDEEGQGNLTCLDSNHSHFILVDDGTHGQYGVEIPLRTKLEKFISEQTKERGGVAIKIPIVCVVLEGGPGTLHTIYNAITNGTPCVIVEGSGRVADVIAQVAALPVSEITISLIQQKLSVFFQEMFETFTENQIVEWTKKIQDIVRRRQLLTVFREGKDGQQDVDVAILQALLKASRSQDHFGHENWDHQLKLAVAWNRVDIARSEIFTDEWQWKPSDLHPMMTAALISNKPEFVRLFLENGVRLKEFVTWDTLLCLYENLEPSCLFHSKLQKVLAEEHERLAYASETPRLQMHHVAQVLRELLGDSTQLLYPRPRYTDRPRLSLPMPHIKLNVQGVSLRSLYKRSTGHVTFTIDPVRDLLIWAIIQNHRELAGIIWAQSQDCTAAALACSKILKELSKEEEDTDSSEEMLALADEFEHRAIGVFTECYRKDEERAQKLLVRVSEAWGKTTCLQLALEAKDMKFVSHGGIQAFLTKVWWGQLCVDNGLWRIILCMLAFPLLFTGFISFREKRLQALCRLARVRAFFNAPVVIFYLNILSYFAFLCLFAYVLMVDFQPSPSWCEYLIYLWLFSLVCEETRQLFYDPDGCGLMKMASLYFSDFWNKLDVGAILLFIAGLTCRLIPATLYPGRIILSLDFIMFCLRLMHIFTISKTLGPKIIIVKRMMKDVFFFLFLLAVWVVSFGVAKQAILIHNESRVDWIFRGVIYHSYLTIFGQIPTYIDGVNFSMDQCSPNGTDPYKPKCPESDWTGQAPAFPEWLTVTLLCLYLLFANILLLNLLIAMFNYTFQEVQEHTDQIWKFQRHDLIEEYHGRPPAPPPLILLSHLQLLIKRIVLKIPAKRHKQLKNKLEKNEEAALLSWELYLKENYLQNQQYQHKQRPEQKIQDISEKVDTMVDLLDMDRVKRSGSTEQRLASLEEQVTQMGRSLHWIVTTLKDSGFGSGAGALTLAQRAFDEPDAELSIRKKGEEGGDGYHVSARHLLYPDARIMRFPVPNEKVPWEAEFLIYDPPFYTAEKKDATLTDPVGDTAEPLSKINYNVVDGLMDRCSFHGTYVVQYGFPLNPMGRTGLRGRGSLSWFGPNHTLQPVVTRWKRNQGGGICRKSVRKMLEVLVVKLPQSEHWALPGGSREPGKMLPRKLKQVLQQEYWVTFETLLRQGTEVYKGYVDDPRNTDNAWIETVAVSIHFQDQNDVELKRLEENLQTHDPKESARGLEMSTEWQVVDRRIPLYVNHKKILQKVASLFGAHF
structure (smiles),measurement,setting,value
CC(=O)O[C@H]1C[C@@H]2[C@@]3(C)CCCC(C)(C)[C@@H]3CC[C@@]2(C)[C@@H]2CC=C(C=O)[C@H](C=O)[C@@]12C [SCALARADIAL],IC50,[1],210 nM
same,inhibition,[1],Dose-dependent effect
same,inhibition,[2],Tde
same,inhibition,[3],inactive
same,inhibition,[4],Tde
same,IC50,[5],760 nM
same,inhibition,[6],inactive
same,inhibition,[7],inactive
same,inhibition,[8],inactive
same,IC50,[9],330 nM
same,Activity,[10],Toxic
same,Activity,[11],Toxic
same,Activity,[12],Toxic
same,Activity,[13],Non-Toxic
same,IC50,[14],70 nM
same,IC50,[15],5.4 µM
O=C1NCCc2c(OCCCCN3CCCCC3)cccc21,IC50,[16],600 nM
same,inhibition,[17],inactive
O=C(O)CC[C@@H](Cc1ccc(OCc2ccccc2)cc1)NC(=O)CCCCCCc1ccccc1,inhibition,[18],inactive
same,Activity,[19],Toxic
CN(C)CC(=O)Nc1ccc2[nH]c(=O)c3ccccc3c2c1,IC50,[16],25 nM
same,inhibition,[20],inactive
O=c1[nH]c2ccccc2n1C1CCN(Cc2ccc(-c3nc4cc5[nH]cnc5cc4nc3-c3ccccc3)cc2)CC1,inhibition,[21],inactive
same,Activity,[22],Toxic
same,Activity,[23],Toxic
same,Activity,[24],Toxic
same,Activity,[25],Toxic
COC[C@H]1OC(=O)c2coc3c2[C@@]1(C)C1=C(C3=O)[C@@H]2CCC(=O)[C@@]2(C)C[C@H]1OC(C)=O [WORTMANNIN],inhibition,[26],inactive
same,Activity,[27],Toxic
same,Activity,[28],Toxic
same,Activity,[29],Toxic
same,Activity,[30],Toxic
CCCCCc1ccc(/C=C/C(=O)Nc2ccccc2C(=O)O)cc1,IC50,[31],4.5 µM
CCCCCCCCCCCCCCCCOCC(COCC)OP(=O)([O-])OC.[Li+] (stereo not given),inhibition,[32],inactive
same,Activity,[33],Toxic
